2 molecules from ChEMBL document CHEMBL3868583, “6-Aryl substituted 4-(4-cyanomethyl) phenylamino quinazolines as a new class of isoform-selective PI3K-alpha inhibitors” (Eur J Med Chem, 2016) can be followed below.

For data set [1], the system named is MCF7. Description: Induction of cell cycle arrest in human MCF7 cells assessed as accumulation at S phase at 30 uM after 24 hrs by propidium iodide-staining based FACS analysis (reference value: 30 %). The format is functional. Put shortly: (§1)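 MCF-7 or PC-3 cells treated at indicated concentrations for 24 h, pelleted, PBS-washed, fixed in ice-cold 70% ethanol overnight at 4 °C. RNase 0.2 mg/mL 1 h at 37 °C, propidium iodide 10 µg/mL 30 min dark. 10,000 events (FL2-A vs FL2-W) by flow cytometry; fractions in apoptosis/sub-G1, G1, S, G2-M.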
A general note: In flow cytometry, cells or beads pass a laser one at a time.

Data set [2] has as its system Mus musculus. Description: Toxicity in Swiss mouse implanted with Swiss mouse EAC cells assessed as mortality at 25 mg/kg, ip administered for 1 to 9 days measured on day 12. The format is organism-based, Ehrlich. Particulars: in vivo. Put shortly:
(§2)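 1×10^7 EAC cells injected intraperitoneally into Swiss mice on day 0. Mice randomized next day: treated groups n=7, saline control n=10 (0.2 ml i.p.). Dosing i.p. days 1–9. Sacrifice on day 12; ascitic fluid collected from the peritoneal cavity. % tumor growth inhibition from total tumor cell count versus control. Body weight and mortality tracked.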

Data set [3] concerns Mus musculus. Description: Toxicity in Swiss mouse implanted with Swiss mouse EAT cells assessed as body weight at 15 mg/kg, ip administered for 1 to 9 days measured on day 1 (reference value: 21.6 g). The class given is organism-based. Particulars: in vivo.
In data set [4] the test system is MCF7. The data set can be described thus: Induction of apoptosis in human MCF7 cells assessed as loss of mitochondrial membrane potential at 10 uM after 24 hrs by rhodamine-123-staining based FACS analysis (reference value: 7 % ). The class given is functional. Put shortly:
(§3)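 Cells (MCF-7 or PC-3) exposed to indicated concentrations for 24 h; rhodamine-123 (5 µM) added 1 h before end. Cells collected, PBS-washed; fluorescence of 10,000 events read in FL-1 by flow cytometry, loss of mitochondrial potential scored as decreased intensity.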

In data set [5] the target is Phosphatidylinositol 4,5-bisphosphate 3-kinase catalytic subunit alpha isoform (Homo sapiens, UniProt P42336). As to conditions: MCF7, 30 uM.
Chain of Phosphatidylinositol 4,5-bisphosphate 3-kinase catalytic subunit alpha isoform (P42336 whole entry, canonical isoform): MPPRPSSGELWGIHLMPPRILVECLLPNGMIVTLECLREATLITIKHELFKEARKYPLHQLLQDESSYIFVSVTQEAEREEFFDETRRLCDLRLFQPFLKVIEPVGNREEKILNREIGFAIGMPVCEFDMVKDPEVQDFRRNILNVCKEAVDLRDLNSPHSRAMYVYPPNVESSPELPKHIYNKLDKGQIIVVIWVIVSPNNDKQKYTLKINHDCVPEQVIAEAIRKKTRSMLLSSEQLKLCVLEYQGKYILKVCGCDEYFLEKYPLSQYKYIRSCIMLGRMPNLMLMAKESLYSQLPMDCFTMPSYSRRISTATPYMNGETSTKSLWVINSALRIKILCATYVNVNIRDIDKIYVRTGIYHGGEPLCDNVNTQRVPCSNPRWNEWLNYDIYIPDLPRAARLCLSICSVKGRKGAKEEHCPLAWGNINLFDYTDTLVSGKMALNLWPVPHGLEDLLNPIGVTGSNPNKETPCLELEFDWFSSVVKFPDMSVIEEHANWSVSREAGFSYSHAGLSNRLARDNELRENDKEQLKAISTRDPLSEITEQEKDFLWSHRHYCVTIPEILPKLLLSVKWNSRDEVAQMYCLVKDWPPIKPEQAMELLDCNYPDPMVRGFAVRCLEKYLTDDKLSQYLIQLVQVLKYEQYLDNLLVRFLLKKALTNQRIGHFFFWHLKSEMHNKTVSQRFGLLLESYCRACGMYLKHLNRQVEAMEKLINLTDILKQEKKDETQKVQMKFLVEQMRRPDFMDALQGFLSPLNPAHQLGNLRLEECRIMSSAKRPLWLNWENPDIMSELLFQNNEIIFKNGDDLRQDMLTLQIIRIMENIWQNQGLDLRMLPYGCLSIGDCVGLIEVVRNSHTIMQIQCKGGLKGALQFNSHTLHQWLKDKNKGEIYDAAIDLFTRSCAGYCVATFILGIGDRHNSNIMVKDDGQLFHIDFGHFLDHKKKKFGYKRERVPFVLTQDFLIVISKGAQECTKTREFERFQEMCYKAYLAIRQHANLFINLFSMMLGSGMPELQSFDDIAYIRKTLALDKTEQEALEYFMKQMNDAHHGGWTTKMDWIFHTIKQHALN
Data set [6] deals with MCF7. Description: Induction of cell cycle arrest in human MCF7 cells assessed as accumulation at S phase at 10 uM after 24 hrs by propidium iodide-staining based FACS analysis (reference value: 30 %). The format is functional. The method, boiled down: as §1
Data set [7] is described as follows: Anticancer activity against Swiss mouse EAT cells implanted in Swiss mouse assessed as tumor growth inhibition at 15 mg/kg, ip administered for 1 to 9 days measured on day 13 relative to control. The class given is functional. Particulars: read-out: TGI. The method, boiled down: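 Solid tumor: 1 × 10^7 EAC cells (harvested from 8-10 day ascitic Swiss mice) injected intramuscularly into right thigh of male Swiss mice, day 0; randomized next day (n=7 treated, 10 control). Dosing i.p. days 1-9; saline 0.2 ml control, 5-FU 22 mg/kg reference.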

In data set [8] the test system is MCF7. Description: Induction of cell cycle arrest in human MCF7 cells assessed as apoptotic cells at 10 uM after 24 hrs by propidium iodide-staining based FACS analysis (reference value: 8 %). The class given is functional. Put shortly:
as §1

The test system of data set [9] is MCF7. Description: Induction of apoptosis in human MCF7 cells assessed as loss of mitochondrial membrane potential at 20 uM after 24 hrs by rhodamine-123-staining based FACS analysis (reference value: 7 % ). The format is functional. Put shortly:
as §3

The test system of data set [10] is MCF7. The data set can be described thus: Induction of apoptosis in human MCF7 cells assessed as loss of mitochondrial membrane potential at 30 uM after 24 hrs by rhodamine-123-staining based FACS analysis (reference value: 7 % ). The class given is functional. The method, boiled down: as §3
Data set [11] concerns MCF7. The data set can be described thus: Induction of cell cycle arrest in human MCF7 cells assessed as accumulation at G2 phase at 30 uM after 24 hrs by propidium iodide-staining based FACS analysis (reference value: 20 %). The format is functional. Put shortly:
as §1

The nature of data set [12]: Downregulation of PI3Kalpha expression in human PC3 cells at 30 uM by Western blot analysis. The format is functional, cell-based. As to conditions: PC-3. The method, boiled down: (§4)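 MCF-7 or PC-3 cells (2 × 10^6) treated with compound, lysed (1 × 10^6 cells) in cold NP-40 buffer with protease inhibitors 30 min on ice, 12,000 g 10 min 4 °C. 50 µg protein per lane on SDS-PAGE, PVDF transfer, 5% milk block, primary antibody 2 h, HRP secondary 1 h, ECL on film; β-actin internal control.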
(In general: In western blotting, separated proteins are transferred to a membrane and probed.)

Data set [13] has as its system Mus musculus. Description: Toxicity in Swiss mouse implanted with Swiss mouse EAC cells assessed as mortality at 70 mg/kg, ip administered for 1 to 9 days measured on day 12. Particulars: in vivo. The format is organism-based, Ehrlich. The method, boiled down:
as §2

Data set [14] relates to PC-3. Description: Induction of apoptosis in human PC3 cells assessed as loss of mitochondrial membrane potential at 10 uM after 24 hrs by rhodamine-123-staining based FACS analysis (reference value: 5 % ). The format is functional. Put shortly:
as §3

Data set [15] concerns PC-3. The data set can be described thus: Induction of cell cycle arrest in human PC3 cells assessed as apoptotic cells at 30 uM after 24 hrs by propidium iodide-staining based FACS analysis (reference value: 2 %). The class given is functional. Put shortly:
(§5)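 PC-3 cells exposed 24 h at indicated concentrations, pelleted, fixed overnight in ice-cold 70% ethanol at 4 °C, RNase 0.2 mg/mL at 37 °C 1 h, propidium iodide 10 µg/mL 30 min in dark; 10,000 events acquired (FL2-A vs FL2-W); DNA histograms modelled for apoptotic (sub-G1), G1, S and G2-M fractions.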

Data set [16] has as its system PC-3. Description: Induction of apoptosis in human PC3 cells assessed as loss of mitochondrial membrane potential at 20 uM after 24 hrs by rhodamine-123-staining based FACS analysis (reference value: 5 % ). The format is functional. Put shortly: as §3
Data set [17] is described as follows: Downregulation of PI3Kgamma expression in human PC3 cells at 30 uM by Western blot analysis. The class given is functional, cell-based. Particulars: PC-3. The method, boiled down: as §4
Data set [18] deals with PC-3. Description: Induction of cell cycle arrest in human PC3 cells assessed as apoptotic cells at 10 uM after 24 hrs by propidium iodide-staining based FACS analysis (reference value: 2 %). The class given is functional. Put shortly: as §5
The nature of data set [19]: Cytotoxicity against human PC3 cells assessed as cell growth inhibition after 24 hrs by MTT assay. The format is functional. Particulars: PC-3, 24 h.
Data set [20] relates to PC-3. Description: Induction of cell cycle arrest in human PC3 cells assessed as accumulation at S phase at 30 uM after 24 hrs by propidium iodide-staining based FACS analysis (reference value: 44 %). The class given is functional. The method, boiled down:
as §5

Data set [21] has as its system PC-3. The data set can be described thus: Induction of cell cycle arrest in human PC3 cells assessed as accumulation at G2 phase at 20 uM after 24 hrs by propidium iodide-staining based FACS analysis (reference value: 17 %). The class given is functional. The method, boiled down:
as §1

The test system of data set [22] is PC-3. Description: Induction of cell cycle arrest in human PC3 cells assessed as accumulation at G1 phase at 30 uM after 24 hrs by propidium iodide-staining based FACS analysis (reference value: 39 %). The class given is functional. Put shortly:
as §1

Data set [23] is described as follows: Anticancer activity against Swiss mouse EAC cells implanted in Swiss mouse assessed as tumor growth inhibition at 70 mg/kg, ip administered for 1 to 9 days measured on day 12 relative to control. The class given is functional. Particulars: Ehrlich, read-out: TGI. Put shortly: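 Swiss mice given 1 × 10^7 EAC cells i.p. on day 0, randomized next day (treated n=7, control n=10). Compound given i.p. days 1-9; saline control (0.2 ml i.p.), 5-fluorouracil 20 mg/kg i.p. reference. Sacrificed day 12; ascitic fluid collected; % TGI from total peritoneal tumor cell count versus control.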

The nature of data set [24]: Cytotoxicity against human PC3 cells assessed as cell growth inhibition after 12 hrs by MTT assay. As to conditions: PC-3, 12 h. The format is functional.
A short description of data set [25]: Downregulation of PI3Kdelta expression in human PC3 cells at 30 uM by Western blot analysis. As to conditions: PC-3. The class given is functional, cell-based. Put shortly:
as §4

As usually defined, the inhibition is the share of the control response that was lost under treatment. Low readings indicate a weak effect, high ones a strong effect. In the case of `N#CCc1ccc(Nc2ncnc3ccc(-c4ccc5[nH]ccc5c4)cc23)cc1`, the Activity in [1] is listed as 53%; in [2], “Non-Toxic”; in data set [3], 19.85 g; in data set [4], 12%; in [6], 40%; in data set [8], 7%. In addition, the Activity is recorded as 15% in data set [9], 20% in [10] and 4% in data set [11]. Moreover, the inhibition in data set [5] turned out to be 80%. Besides, the inhibition in vivo at 15 mg/kg in data set [7] stood at 34.3%.
What is called GI50 is the concentration giving 50% growth inhibition. `N#CCc1ccc(Nc2ncnc3ccc(-c4cncc5ccccc45)cc23)cc1`: the Activity was 100% in [12]; “Non-Toxic” in data set [13]; 8% in data set [14]; 25% in [15]; 14% in data set [16]; 20% in data set [17]. The Activity in data set [18] amounted to 4%; in data set [20] it was 46%; in data set [21] it was 9%; in data set [22] it was 42%; in data set [25] it was 32%. The 50% growth inhibitory concentration (GI50) in data set [19] turned out to be 28 µM; in data set [24], 189 µM. Further, the inhibition in vivo at 70 mg/kg in data set [23] worked out at 25.8%.
